Laboratory results taken from ChEMBL document CHEMBL2034928, “Synthesis of [(11)C]dehydropravastatin, a PET probe potentially useful for studying OATP1B1 and MRP2 transporters in the liver” (Bioorg Med Chem, 2012).

Tests used:
Intestine [1] = test: Drug uptake in Sprague-Dawley rat intestine at 22 MBq/body, iv administered as bolus coadministered with rifampicin measured after 60 mins by PET analysis; format: ADME, organism-based; conditions: in vivo, 1 h
Method in brief: (§1)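 Rats were anesthetized with 1.5% isoflurane in nitrous oxide/oxygen (7/3). The 11C tracer (approx. 22 MBq per animal) was given as an IV bolus through a tail-vein catheter, followed by a 60 min microPET emission scan. Regions of interest were set on liver, intestine, kidney and urinary bladder. Uptake was decay-corrected to injection time and expressed as % dose/tissue or % dose/mL blood, normalized to injected radioactivity. Rifampicin was infused at 1.5 µmol/min/kg where applied.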

Liver [2] = test: Drug uptake in Sprague-Dawley rat liver at 22 MBq/body, iv administered as bolus coadministered with rifampicin measured after 2 mins by PET analysis; format: ADME, organism-based; conditions: in vivo; method in brief: as §1
[3] = Drug uptake in Sprague-Dawley rat urinary bladder at 22 MBq/body, iv administered as bolus measured after 60 mins by PET analysis; format: ADME, organism-based; conditions: in vivo, 1 h; method in brief: as §1
Intestine [4] = test: Drug uptake in Sprague-Dawley rat intestine at 22 MBq/body, iv administered as bolus measured after 60 mins by PET analysis; format: ADME, organism-based; conditions: in vivo, 1 h; method in brief: as §1
Liver [5] = test: Drug uptake in Sprague-Dawley rat liver at 22 MBq/body, iv administered as bolus measured up to 2 mins by PET analysis; format: ADME, organism-based; conditions: in vivo; method in brief: as §1
Kidney = test: Drug uptake in Sprague-Dawley rat kidney at 22 MBq/body, iv administered as bolus measured up to 2 mins by PET analysis; format: ADME, organism-based; conditions: in vivo; method in brief: as §1
Blood [6] = test: Drug metabolism in Mrp2 hereditary-deficient Sprague-Dawley rat blood assessed as radiometabolite formation at 22 MBq, iv administered as bolus within 20 mins by PET analysis; format: ADME, organism-based; conditions: in vivo
Method in brief: (§2)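 Radiometabolite analysis, run apart from the PET scans. Blood, liver homogenate and bile were mixed with an equal volume of acetonitrile and centrifuged at 12,000 rpm for 2 min at 4 °C. The supernatant was diluted with mobile phase and run on reversed-phase HPLC (10 mM ammonium acetate/acetonitrile gradient, 2.0 mL/min). Detection was UV 254 nm plus a NaI(Tl) positron detector, reading intact tracer against metabolites.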

Liver [7] = test: Drug metabolism in Mrp2 hereditary-deficient Sprague-Dawley rat liver assessed as radiometabolite formation at 22 MBq, iv administered as bolus within 20 mins by PET analysis; format: ADME, organism-based; conditions: in vivo; method in brief: as §2
[8] = Drug metabolism in Mrp2 hereditary-deficient Sprague-Dawley rat bile assessed as radiometabolite formation at 22 MBq, iv administered as bolus within 20 mins by PET analysis; format: ADME, organism-based; conditions: in vivo; method in brief: as §2
Blood [9] = test: Drug metabolism in Mrp2 hereditary-deficient Sprague-Dawley rat blood assessed as radiometabolite formation at 22 MBq, iv administered as bolus at 2 mins by PET analysis; format: ADME, organism-based; conditions: in vivo; method in brief: as §2
Blood [10] = test: Drug uptake in Mrp2 hereditary-deficient Sprague-Dawley rat blood at 22 MBq, iv administered as bolus after 20 mins by PET analysis; format: ADME, organism-based; conditions: in vivo; method in brief: as §1
Liver [11] = test: Drug uptake in Mrp2 hereditary-deficient Sprague-Dawley rat liver at 22 MBq, iv administered as bolus after 20 mins by PET analysis; format: ADME, organism-based; conditions: in vivo; method in brief: as §1
[12] = Drug uptake in Mrp2 hereditary-deficient Sprague-Dawley rat bile at 22 MBq, iv administered as bolus after 20 mins by PET analysis; format: ADME, organism-based; conditions: in vivo
Hepatocyte [13] = test: Metabolic stability in human hepatocytes; format: ADME, cell-based
Hepatocyte [14] = test: Metabolic stability in rat hepatocytes; format: ADME, cell-based

- Drug uptake (Intestine [1]): Not Active
- Drug uptake (Liver [2]): Not Active
- Drug uptake [3]: 1.51%
- Drug uptake (Intestine [4]): 67.9%
- Drug uptake (Liver [5]): Active
- Drug uptake (Kidney): Active
- Drug metabolism (Blood [6]): Active
- Drug metabolism (Liver [7]): Active
- Drug metabolism [8]: Active
- Drug metabolism (Blood [9]): Active
- Drug uptake (Blood [10]): Active
- Drug uptake (Liver [11]): Active
- Drug uptake [12]: Active
- Stability (Hepatocyte [13]): Stable
- Stability (Hepatocyte [14]): Stable
SMILES: C/C(=C\[11CH3])C(=O)O[C@H]1C[C@H](O)C=C2C=C[C@H](C)[C@H](CC[C@@H](O)C[C@@H](O)CC(=O)[O-])[C@H]21.[Na+]
